Measurements published in ChEMBL document CHEMBL1132247, “Synthesis and nicotinic acetylcholine receptor in vivo binding properties of 2-fluoro-3-[2(S)-2-azetidinylmethoxy]pyridine: a new positron emission tomography ligand for nicotinic receptors” (J Med Chem, 1999).

What was measured:
Rattus norvegicus [1] = species on record: Rattus norvegicus; assay: Biodistribution in rat cerebellum, expressed as percent I.D./g tissue; type: ADME, organism-based; details: in vivo
How it was run: (§1)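 Male Sprague–Dawley rats (190–200 g) received 30 μCi (1.1 MBq) of the 18F-labelled tracer i.v. into a tail vein, formulated in physiological saline and given within 15 min of end of synthesis. Rats were decapitated at selected times, and the brain was removed and dissected on ice. Regions were weighed and gamma-counted alongside injected-dose aliquots, and values were expressed as % I.D./g tissue.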

Rattus norvegicus [2] = species on record: Rattus norvegicus; assay: Biodistribution in rat superior coliculus, expressed as percent I.D./g tissue; type: ADME, organism-based; details: in vivo; how it was run: as §1
Rattus norvegicus [3] = species on record: Rattus norvegicus; assay: Biodistribution in rat thalamus, expressed as percent I.D./g tissue; type: ADME, organism-based; details: in vivo; how it was run: as §1
[4] = Binding affinity towards human Nicotinic acetylcholine receptor was determined using [3H]-cytisine
[5] = Binding affinity towards human Nicotinic acetylcholine receptor was determined using [3H]epibatidine
[6] = molecular target: Neuronal acetylcholine receptor; alpha4/beta2 (Homo sapiens, UniProt P17787+P43681); assay: Binding affinity against human Nicotinic acetylcholine receptor alpha4-beta2
Chain of Neuronal acetylcholine receptor; alpha4/beta2 (P17787 whole entry): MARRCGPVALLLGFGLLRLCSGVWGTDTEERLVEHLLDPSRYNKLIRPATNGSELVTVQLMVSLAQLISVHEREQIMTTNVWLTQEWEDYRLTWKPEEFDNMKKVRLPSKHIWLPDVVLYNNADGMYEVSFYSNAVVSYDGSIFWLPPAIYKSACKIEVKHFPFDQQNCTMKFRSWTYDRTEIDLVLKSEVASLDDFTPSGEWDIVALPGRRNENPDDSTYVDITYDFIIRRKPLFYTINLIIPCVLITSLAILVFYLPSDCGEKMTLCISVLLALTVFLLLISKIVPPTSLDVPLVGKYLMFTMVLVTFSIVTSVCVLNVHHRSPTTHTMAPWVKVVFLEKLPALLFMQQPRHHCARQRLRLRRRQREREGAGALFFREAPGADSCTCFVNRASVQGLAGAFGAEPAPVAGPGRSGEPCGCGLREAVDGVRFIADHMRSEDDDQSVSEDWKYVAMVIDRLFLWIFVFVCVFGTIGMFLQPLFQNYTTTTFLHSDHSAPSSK
Chain of Neuronal acetylcholine receptor; alpha4/beta2 (P43681 whole entry): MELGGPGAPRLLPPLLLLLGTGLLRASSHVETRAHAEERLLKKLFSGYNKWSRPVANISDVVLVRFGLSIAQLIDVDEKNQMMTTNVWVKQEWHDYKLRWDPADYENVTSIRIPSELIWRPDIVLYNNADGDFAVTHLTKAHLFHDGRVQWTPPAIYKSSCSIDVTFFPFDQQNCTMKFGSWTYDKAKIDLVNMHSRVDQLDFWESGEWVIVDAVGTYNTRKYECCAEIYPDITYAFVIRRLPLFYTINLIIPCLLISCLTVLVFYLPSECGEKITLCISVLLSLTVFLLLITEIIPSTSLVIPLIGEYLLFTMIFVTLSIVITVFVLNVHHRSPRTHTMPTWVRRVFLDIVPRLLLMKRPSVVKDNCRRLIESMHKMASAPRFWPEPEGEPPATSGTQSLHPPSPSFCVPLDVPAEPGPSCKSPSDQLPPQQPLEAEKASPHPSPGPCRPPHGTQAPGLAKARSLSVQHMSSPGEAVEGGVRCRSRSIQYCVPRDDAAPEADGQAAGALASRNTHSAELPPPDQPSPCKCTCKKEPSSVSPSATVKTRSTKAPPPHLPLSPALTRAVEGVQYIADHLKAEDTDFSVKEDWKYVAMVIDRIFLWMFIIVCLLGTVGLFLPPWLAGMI

For `Fc1ncccc1OC[C@@H]1CCN1`, the Biodistribution (Rattus norvegicus [1]) was 0.2%, the Biodistribution (Rattus norvegicus [2]) was 0.2% and the Biodistribution (Rattus norvegicus [3]) was 0.3%. It also gave a Ki [4] of 0.048 nM and a Ki [5] of 0.046 nM.

With `c1cncc(OC[C@@H]2CCN2)c1` the Ki [6] was 0.05 nM.

In the case of `O=c1cccc2n1CC1CNC[C@H]2C1` (single isomer, unassigned) [CYTISINICLINE], the Biodistribution (Rattus norvegicus [1]) is reported as 0.2%, the Biodistribution (Rattus norvegicus [2]) is reported as 0.2% and the Biodistribution (Rattus norvegicus [3]) is reported as 0.2%.

Compound `Clc1ccc(C2CC3CCC2N3)cn1` (stereo not drawn) [EPIBATIDINE] has a Biodistribution (Rattus norvegicus [1]) of 0.2%, a Biodistribution (Rattus norvegicus [2]) of 0.2% and a Biodistribution (Rattus norvegicus [3]) of 0.2%.

For `CN1C2CCCC1CC(NC(=O)c1nn(C)c3ccccc13)C2` (stereo not drawn) [GRANISETRON], the Biodistribution (Rattus norvegicus [1]) was 0.2%, the Biodistribution (Rattus norvegicus [2]) was 0.6% and the Biodistribution (Rattus norvegicus [3]) was 0.9%.

Compound `CNC(=O)Oc1ccc2c(c1)[C@]1(C)CCN(C)[C@@H]1N2C` [PHYSOSTIGMINE] has a Biodistribution (Rattus norvegicus [1]) of 0.2%, a Biodistribution (Rattus norvegicus [2]) of 0.4% and a Biodistribution (Rattus norvegicus [3]) of 0.5%.
